CXCR6 block: CXCR6 (human) receptor inhibition. CHO-K1 PathHunter CXCR6 beta-arrestin, luminescence. inhibition, % at 20 µM. 0.36% of 360,000 active. AID 602244; in the data active means inhibition above about 34%, passing the limit was not always enough;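 further: antagonist mode with CXCL16 agonist at 10 nM final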
EBI2 block: antagonists of human EBI2 receptor; inhibition, % at 5 µM; P32249; EBI2 beta-arrestin recruitment, luminescence, 7a,25-OHC stimulated; 0.81% of 360,000 active; in the data active means inhibition above about 38%;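 further: enzyme fragment complementation signal reports receptor beta-arrestin coupling in cells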
CCR6 antag: blocks CCL20-driven beta-arrestin recruitment at human CCR6; CHO-K1 CCR6 PathHunter beta-arrestin, luminescence, CCL20-stimulated; AID 493098; 0.49% of 340,000 active; inhibition, % at 20 µM;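 active means compounds whose inhibition of the agonist-driven luminescence signal at 20 µM reaches about 50%, limit read from the data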;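 further: cells stimulated with CCL20 at 14 nM final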
Target sequence (P51684 whole entry, looked up): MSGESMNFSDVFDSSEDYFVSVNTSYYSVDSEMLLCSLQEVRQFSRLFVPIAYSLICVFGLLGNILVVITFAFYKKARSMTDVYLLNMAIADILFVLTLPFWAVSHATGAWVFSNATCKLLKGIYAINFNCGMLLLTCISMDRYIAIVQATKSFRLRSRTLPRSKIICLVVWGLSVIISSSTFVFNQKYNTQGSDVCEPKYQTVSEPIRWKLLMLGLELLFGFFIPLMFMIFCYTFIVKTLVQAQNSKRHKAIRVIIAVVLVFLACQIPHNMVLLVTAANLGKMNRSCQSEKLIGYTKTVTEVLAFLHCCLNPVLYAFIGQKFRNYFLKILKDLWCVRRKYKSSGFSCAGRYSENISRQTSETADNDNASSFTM
m5-HT2A agonist: mouse HTR2A agonism via beta-arrestin recruitment. activation, % at 7.6 µM. CHO-K1 mHTR2A beta-arrestin complementation, luminescence; percent of 30 µM serotonin response. P35363. 0.66% of 360,000 active. AID 624169;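 active means activation above a run cutoff, the mean activation of all tested compounds plus 3 SD, cut at about 14% in these data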
APJ antagonist: APJ receptor antagonism; inhibition, % at 20 µM; 0.32% of 330,000 active; CHO-K1 APJ beta-arrestin complementation, luminescence; AID 2521; P35414;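 active means inhibition above about 40% at 20 µM, limit read from the data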;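 further: cells challenged with 10 nM apelin-13 agonist together with compound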
APJ agonist: agonists of human APJ apelin receptor | 0.11% of 330,000 active | activation, % at 20 µM | P35414 | CHO-K1 APJ PathHunter beta-arrestin, luminescence; 0% DMSO wells, 100% apelin;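 active means activation more than six SD over the plate average, tested at 20 µM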
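Assay system: CHO-K1 cells stably expressing ProLink-tagged human APJ and arrestin–beta-gal acceptor. Compound dosing: 20 µM single point, 1% DMSO. Times: 16-18 h seeding, 90 min dark compound exposure, 60 min detection. Detection: beta-gal luminescence. Evaluation: APJ–arrestin association signal. Controls: negative DMSO alone, positive Apelin-13 at 10 nM.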
EBI2 antag conf: EBI2 (human) antagonism, single concentration confirmation; shares compounds with EBI2 block; EBI2 beta-arrestin luminescence, 7a,25-OHC antagonism; inhibition, % at 5 µM; 29% of 2,400 active;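 active means inhibition of at least 50%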
EBI2 agonist: EBI2 agonism counter-screen; shares compounds with EBI2 block; EBI2-expressing cells, agonist mode, luminescence, 60 min; 0% vehicle, 100% 7α,25-dihydroxycholesterol control; activation, % at 5 µM; 2,400 tested, under 10 active; AID 652000;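 active means activation of at least 50%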
bGal counter: beta-galactosidase inhibition counter-screen. shares compounds with EBI2 block. purified beta-galactosidase, luminescent Galacton Star, 15 min. inhibition, % at 5 µM. 1% of 2,400 active;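 active means replicate-average signal at least 3 plate SD below neutral wells, shown as high inhibition, flagging enzyme-inhibiting false positives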;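 further: higher means stronger loss of beta-gal luminescence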
Numbers stand for hits; 0 = inactive; - = not tested or not shown. An excerpt weighted towards active compounds, which were near 2.1% of everything screened.

SMILES	CXCR6 block	EBI2 block	CCR6 antag	m5-HT2A agonist	APJ antagonist	APJ agonist	EBI2 antag conf	EBI2 agonist	bGal counter
Cc1ccc(C)c(NC(=O)C2CCCN(S(=O)(=O)c3ccc4[nH]c(=O)ccc4c3)C2)c1 (configuration not stated)	0	0	0	0	0	0	-	-	-
C=C1CCC2C(C)(C(=O)O)CCCC2(C)C1CCC(CO)CCO (configuration not stated)	0	0	-	0	-	-	-	-	-
O=C(COc1ccc(Br)cc1)N1CCN(c2ccccc2)CC1	0	82	0	0	0	0	67	0	0
Cc1ccc(C(=O)N2CCC(C(=O)c3c(C)cc(C)cc3C)CC2)cc1	0	43	0	0	0	0	0	0	0
COC(=O)C1=C(CN2CCN(C)CC2)NC(=O)NC1c1cc(C)ccc1C (configuration not stated)	0	0	0	0	0	0	-	-	-
COc1ccc(/C=C2/C(=O)N(c3ccccc3)N=C2C)cc1	0	0	0	0	0	0	-	-	-
O=C1C=C(c2ccc3ncccc3c2)C[C@@H](c2ccc3c(c2)OCO3)C1	0	66	0	0	0	0	0	0	0
CCOc1ccc(S(=O)(=O)N2CCCCC2)cc1NC(=O)CC1OC(=O)c2ccccc21 (configuration not stated)	0	0	0	0	0	0	-	-	-
N#Cc1cccc(NC(=O)CNc2cccc(S(=O)(=O)N3CCCCC3)c2)c1	0	0	0	0	0	0	-	-	-
COc1ccc(OCC(=O)N2CCN(c3cccc(C(F)(F)F)c3)CC2)cc1	0	70	0	0	0	0	51	0	0
CCc1ccc(N2CC(C(=O)Nc3ccc(S(=O)(=O)N4CCOCC4)cc3)CC2=O)cc1 (configuration not stated)	0	52	0	0	0	0	0	0	0
O=C(/C=C/c1ccc(Br)cc1)N1CCN(c2cccc(C(F)(F)F)c2)CC1	0	94	0	0	-	-	81	0	0
Cc1nn(-c2ccc(C(=O)N3CCN(S(=O)(=O)c4ccccc4C(F)(F)F)CC3)cc2)c(C)c1Cl	0	47	0	0	0	0	0	0	0
O=C(C[C@H]1CC[C@H]2[C@@H](COC[C@@H](O)CN2Cc2cc(F)ccc2F)O1)NCc1ccc(Cl)cc1	-	0	-	0	-	-	-	-	-
COC(=O)[C@]1(Cc2ccccc2)N[C@H](CN(C)C(=O)Nc2ccc(OC)cc2)[C@@H]2C(=O)N(C)C(=O)[C@@H]21	0	0	0	0	0	0	-	-	-
CC1CCN(c2ccc3c(c2)S(=O)(=O)c2ccccc2C3=O)CC1	0	0	0	0	0	0	-	-	-
C=CCN(c1ccccc1OC)S(=O)(=O)c1cccc(C(=O)Nc2nnc(C3CC3)s2)c1	0	0	0	0	0	0	-	-	-
CCC1CCCCN1S(=O)(=O)c1ccc(NC(=O)c2ccncc2)cc1 (configuration not stated)	0	0	0	0	0	0	-	-	-
O=C(N/N=C/c1ccc(Cl)cc1Cl)c1ccncc1	0	0	0	0	0	0	-	-	-
O=C(CS(=O)(=O)c1ccccc1)N1CCN(c2ccccc2)CC1	0	0	0	0	0	0	-	-	-
COc1ccc(CN2CCN(C(=O)c3ccc(-c4ccccc4)cc3)CC2)c(OC)c1OC	0	68	0	0	0	0	0	0	0
COc1ccccc1C(=O)N(C)c1nnc(-c2ccccc2)s1	0	0	0	0	0	0	-	-	-
Cc1ccc(N2CC(C(=O)Nc3ccccc3N3CCCC3)CC2=O)cc1 (configuration not stated)	0	0	0	0	0	0	-	-	-
O=C(NCC1OCCCN1S(=O)(=O)c1cc(F)ccc1F)C(=O)NC1CCCC1 (configuration not stated)	0	0	0	0	0	0	-	-	-
O=C1c2cnc3nc(SCc4cccc(Cl)c4)nn3c2CC2c3ccccc3CCN12 (configuration not stated)	0	42	0	0	0	0	0	0	0
SMILES	CXCR6 block	EBI2 block	CCR6 antag	m5-HT2A agonist	APJ antagonist	APJ agonist	EBI2 antag conf	EBI2 agonist	bGal counter
Cc1ccc(N2CC(C(=O)Nc3ccc(S(=O)(=O)N4CCCC4)cc3)CC2=O)cc1 (configuration not stated)	0	55	0	0	0	0	0	0	0
CCC(=O)NC(=S)Nc1ccc(N2CCN(C(=O)c3ccc(Cl)cc3)CC2)cc1	0	43	0	0	0	0	0	0	0
COc1cc(CC(=O)Nc2c(-c3ccccc3)[nH][nH]c2=O)cc(OC)c1	-	0	-	0	-	-	-	-	-
O=C(c1ccc(Cl)cc1)C1CCN(C(=O)c2ccc(F)cc2)CC1	0	49	0	0	0	0	0	0	0
CC1CCCN(C(=O)C2CCN(S(=O)(=O)c3cccc4nonc34)CC2)C1 (configuration not stated)	0	0	0	0	0	0	-	-	-
Cc1ccc(CN2CC(C(=O)Nc3ccc(S(=O)(=O)N4CCCCC4)cc3)CC2=O)cc1 (configuration not stated)	0	50	0	0	0	0	0	0	0
CCCC(=O)N1CCCC1(C)C(=O)N(C)Cc1cccc2ccccc12 (configuration not stated)	0	0	-	0	-	-	-	-	-
N#CCCn1cc(/C=C(\C#N)c2nc3ccccc3s2)c(-c2ccc(F)cc2)n1	0	46	0	0	0	0	0	0	0
NS(=O)(=O)c1ccc(N/N=C/c2ccc(O)cc2O)c([N+](=O)[O-])c1	0	43	0	0	0	0	0	0	0
COc1ccc(N2CCN(C(=O)COc3ccc4ccccc4c3)CC2)cc1	0	85	0	0	0	0	0	0	0
O=C(CSc1n[nH]c(=O)n1C1CC1)Nc1ccccc1	0	0	0	0	0	0	-	-	-
O=C(COc1ccc2ccccc2c1)N1CCN(c2ccccc2)CC1	0	50	0	0	0	0	0	0	0
Cc1cc(C(=O)NCc2csc(-c3ccccc3)n2)no1	0	0	0	0	0	0	-	-	-
CCC(=O)c1cn(CC(=O)Nc2ccccc2)c2ccccc12	0	0	0	0	0	0	-	-	-
CCC(=O)N1CCN(c2ccc(NC(=O)c3cc4ccccc4o3)cc2Cl)CC1	0	0	0	0	0	0	-	-	-
Cc1ccc(N2CC(C(=O)Nc3ccc(S(=O)(=O)NCC4CCCO4)cc3)CC2=O)cc1 (configuration not stated)	0	51	0	0	0	0	0	0	0
Cc1ccc(N=Cc2cc(Cl)cc(Cl)c2O)nc1	0	0	0	0	0	0	-	-	-
Cc1ccc(S(=O)(=O)N2C[C@H]3[C@H]4C(=O)N(Cc5ccccc5)C(=O)[C@H]4CC(=O)[C@H]3[C@@H]2c2ccccc2F)cc1	0	0	-	0	-	-	-	-	-
COc1cc(OC)cc(C(=O)N2CCN(C(=O)COc3ccc4ccccc4c3)CC2)c1	0	85	0	0	0	0	68	0	0
